Converted amounts (≈) assume the structure as drawn.
Tests used:
Staphylococcus aureus = experiment: Antibacterial activity against Staphylococcus aureus subsp aureus CIP 53.154 assessed as growth inhibition at 30 degC after 24 hrs by liquid broth dilution method; type: functional; settings: CIP 53.154, 24 h
Summary of the method: (§1)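 Strains kept at -80 °C in LB broth with 20% glycerol and grown from 1% (v/v) stock in nutritive broth (yeast extract 1 g/L, meat extract 2 g/L, peptone 5 g/L, NaCl 5 g/L) at 30 °C. Overnight culture adjusted to 0.5 McFarland (~1.5 × 10⁸ cfu/mL). Compound stock 1 g/L in DMSO, serially diluted in broth 1:2 to 1:512, mixed 1:1 with inoculum. Incubation 24 h, 150 rpm, 30 °C. OD600 read; MIC = lowest concentration with no OD increase in all replicates versus negative control.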

[1] = tested on: Mycolicibacterium smegmatis; experiment: Antibacterial activity against Mycobacterium smegmatis CIP 73.26 assessed as growth inhibition at 37 degC after 24 hrs by liquid broth dilution method; type: functional; settings: CIP 73.26, 24 h
Summary of the method: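 Inoculum at 0.5 McFarland (~1.5 × 10⁸ cfu/mL). DMSO stock (1 g/L) serially diluted in the same medium 1:2 to 1:512. Shaken 24 h at 150 rpm, 37 °C. MIC = lowest concentration with no OD600 rise in any replicate versus negative control.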

Micrococcus luteus = experiment: Antibacterial activity against Micrococcus luteus CIP 53.45 assessed as growth inhibition at 30 degC after 24 hrs by liquid broth dilution method; type: functional; settings: CIP 53.45, 24 h; summary of the method: as §1
[2] = tested on: Geobacillus stearothermophilus; experiment: Antibacterial activity against Bacillus stearothermophilus ATTC 12980 assessed as growth inhibition at 30 degC after 24 hrs by liquid broth dilution method; type: functional; settings: ATTC 12980, 24 h; summary of the method: as §1
Sinorhizobium meliloti = experiment: Antibacterial activity against Sinorhizobium meliloti Rm1021 assessed as growth inhibition at 30 degC after 24 hrs by liquid broth dilution method; type: functional; settings: Rm1021, 24 h; summary of the method: as §1
Pseudomonas aeruginosa = experiment: Antibacterial activity against Pseudomonas aeruginosa CIP A22 assessed as growth inhibition at 30 degC after 24 hrs by liquid broth dilution method; type: functional; settings: CIP A22, 24 h; summary of the method: as §1
Escherichia coli = experiment: Antibacterial activity against Escherichia coli ATCC 10536 assessed as growth inhibition at 30 degC after 24 hrs by liquid broth dilution method; type: functional; settings: ATCC 10536, 24 h; summary of the method: as §1
Dickeya chrysanthemi = experiment: Antibacterial activity against Erwinia chrysanthemi EC3937 assessed as growth inhibition at 30 degC after 24 hrs by liquid broth dilution method; type: functional; settings: EC3937, 24 h; summary of the method: as §1
Enterobacter cloacae = experiment: Antibacterial activity against Enterobacter cloacae ATCC 13047 assessed as growth inhibition at 30 degC after 24 hrs by liquid broth dilution method; type: functional; settings: ATCC 13047, 24 h; summary of the method: as §1
Citrobacter freundii = experiment: Antibacterial activity against Citrobacter freundii ATCC 6750 assessed as growth inhibition at 30 degC after 24 hrs by liquid broth dilution method; type: functional; settings: ATCC 6750, 24 h; summary of the method: as §1
[3] = Critical micelle concentration of the compound by wilhelmy method; type: physicochemical
Summary of the method: (§2)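 Wilhelmy plate method at 293 K. Concentrated solution added stepwise from a syringe into ultrapure water, stirred gently 30 s after each addition, then equilibrium surface tension read. Each value is the mean of at least three measurements (SD within ±1.5% of mean). Transducer precision 0.1 mN/m; platinum plate flame-cleaned. Surface tension plotted against molar concentration to give CMC and γCMC.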

[4] = Gamma critical micelle concentration of the compound by wilhelmy method; type: physicochemical; summary of the method: as §2

Which MIC (Staphylococcus aureus) does the source give for `CCCCCCCCOC[C@H]1O[C@@H]2OC(C)(C)O[C@@H]2[C@H]2OC(C)(C)O[C@H]21` here?
The MIC was at least 250 µg/mL.

What about the MIC [1] of the same compound?
Its MIC is at least 250 µg/mL.

And the MIC (Micrococcus luteus)?
Its MIC is at least 250 µg/mL.

What about the MIC [2] of the same compound?
Its MIC is at least 250 µg/mL.

And the MIC (Sinorhizobium meliloti)?
The MIC was at least 250 µg/mL.

And the MIC (Pseudomonas aeruginosa)?
Its MIC is at least 250 µg/mL.

And the MIC (Escherichia coli)?
The MIC was at least 250 µg/mL.

And the MIC (Dickeya chrysanthemi)?
Its MIC is at least 250 µg/mL.

And the MIC (Enterobacter cloacae)?
Its MIC is at least 250 µg/mL.

And the MIC (Citrobacter freundii)?
Its MIC is at least 250 µg/mL.

With `CCCCCCCCCCCCOC[C@H]1O[C@@H]2OC(C)(C)O[C@@H]2[C@H]2OC(C)(C)O[C@H]21` as the compound, how does the MIC (Staphylococcus aureus) read?
The MIC was at least 250 µg/mL.

And the MIC [1]?
The MIC was at least 250 µg/mL.

And the MIC (Micrococcus luteus)?
Its MIC is at least 250 µg/mL.

What about the MIC [2] of the same compound?
Its MIC is at least 250 µg/mL.

What about the MIC (Sinorhizobium meliloti) of the same compound?
The MIC was at least 250 µg/mL.

What about the MIC (Pseudomonas aeruginosa) of the same compound?
Its MIC is at least 250 µg/mL.

And the MIC (Escherichia coli)?
The MIC was at least 250 µg/mL.

What about the MIC (Dickeya chrysanthemi) of the same compound?
The MIC was at least 250 µg/mL.

What about the MIC (Enterobacter cloacae) of the same compound?
The MIC was at least 250 µg/mL.

What about the MIC (Citrobacter freundii) of the same compound?
Its MIC is at least 250 µg/mL.

For `CCCCCCCCOC[C@H]1O[C@H](O)[C@H](O)[C@@H](O)[C@H]1O`, which MIC (Staphylococcus aureus) is on record?
The MIC was at least 250 µg/mL.

And the MIC [1]?
The MIC was at least 250 µg/mL.

And the MIC (Micrococcus luteus)?
Its MIC is at least 250 µg/mL.

And the MIC [2]?
The MIC was at least 250 µg/mL.

What about the MIC (Sinorhizobium meliloti) of the same compound?
The MIC was at least 250 µg/mL.

What about the MIC (Pseudomonas aeruginosa) of the same compound?
The MIC was at least 250 µg/mL.

What about the MIC (Escherichia coli) of the same compound?
Its MIC is at least 250 µg/mL.

What about the MIC (Dickeya chrysanthemi) of the same compound?
The MIC was at least 250 µg/mL.

And the MIC (Enterobacter cloacae)?
Its MIC is at least 250 µg/mL.

What about the MIC (Citrobacter freundii) of the same compound?
The MIC was at least 250 µg/mL.

And the CMC [3]?
Its CMC is 12 mmol/L.

And the gammaCMC [4]?
The gammaCMC was 28 mN/meter.

Which MIC (Staphylococcus aureus) does the source give for `CCCCCCCCCCCCOC[C@H]1O[C@H](O)[C@H](O)[C@@H](O)[C@H]1O` here?
The MIC was at least 250 µg/mL.

And the MIC [1]?
Its MIC is at least 250 µg/mL.

And the MIC (Micrococcus luteus)?
Its MIC is at least 250 µg/mL.

What about the MIC [2] of the same compound?
The MIC was at least 250 µg/mL.

And the MIC (Sinorhizobium meliloti)?
The MIC was at least 250 µg/mL.

What about the MIC (Pseudomonas aeruginosa) of the same compound?
The MIC was at least 250 µg/mL.

And the MIC (Escherichia coli)?
Its MIC is at least 250 µg/mL.

What about the MIC (Dickeya chrysanthemi) of the same compound?
Its MIC is at least 250 µg/mL.

What about the MIC (Enterobacter cloacae) of the same compound?
The MIC was at least 250 µg/mL.

What about the MIC (Citrobacter freundii) of the same compound?
Its MIC is at least 250 µg/mL.

And the CMC [3]?
The CMC was “Not Active”.

What about the gammaCMC [4] of the same compound?
Its gammaCMC is “Not Active”.

Which MIC (Staphylococcus aureus) does the source give for `CCCCCCCCOCCCCOC[C@H]1O[C@@H]2OC(C)(C)O[C@@H]2[C@H]2OC(C)(C)O[C@H]21` here?
Its MIC is 125 µg/mL (≈ 281 µM).

And the MIC [1]?
The MIC was 62.5 µg/mL (≈ 141 µM).

What about the MIC (Micrococcus luteus) of the same compound?
Its MIC is 62.5 µg/mL (≈ 141 µM).

What about the MIC [2] of the same compound?
The MIC was 62.5 µg/mL (≈ 141 µM).

And the MIC (Sinorhizobium meliloti)?
The MIC was 62.5 µg/mL (≈ 141 µM).

What about the MIC (Pseudomonas aeruginosa) of the same compound?
Its MIC is 62.5 µg/mL (≈ 141 µM).

And the MIC (Escherichia coli)?
Its MIC is 62.5 µg/mL (≈ 141 µM).

What about the MIC (Dickeya chrysanthemi) of the same compound?
The MIC was 62.5 µg/mL (≈ 141 µM).

What about the MIC (Enterobacter cloacae) of the same compound?
The MIC was 62.5 µg/mL (≈ 141 µM).

And the MIC (Citrobacter freundii)?
Its MIC is 62.5 µg/mL (≈ 141 µM).

For `CCCCCCCCOCC#CCOC[C@H]1O[C@@H]2OC(C)(C)O[C@@H]2[C@H]2OC(C)(C)O[C@H]21`, which MIC (Staphylococcus aureus) is on record?
Its MIC is 125 µg/mL (≈ 284 µM).

What about the MIC [1] of the same compound?
Its MIC is 62.5 µg/mL (≈ 142 µM).

And the MIC (Micrococcus luteus)?
The MIC was 62.5 µg/mL (≈ 142 µM).

What about the MIC [2] of the same compound?
Its MIC is 62.5 µg/mL (≈ 142 µM).

And the MIC (Sinorhizobium meliloti)?
The MIC was 62.5 µg/mL (≈ 142 µM).

What about the MIC (Pseudomonas aeruginosa) of the same compound?
The MIC was 62.5 µg/mL (≈ 142 µM).

What about the MIC (Escherichia coli) of the same compound?
Its MIC is 62.5 µg/mL (≈ 142 µM).

What about the MIC (Dickeya chrysanthemi) of the same compound?
Its MIC is 62.5 µg/mL (≈ 142 µM).

What about the MIC (Enterobacter cloacae) of the same compound?
Its MIC is 62.5 µg/mL (≈ 142 µM).

What about the MIC (Citrobacter freundii) of the same compound?
The MIC was 62.5 µg/mL (≈ 142 µM).

Which results are given for `CCCCCCCCOc1ccc(OC[C@H]2O[C@@H]3OC(C)(C)O[C@@H]3[C@H]3OC(C)(C)O[C@H]32)cc1`?
MIC (Staphylococcus aureus): 125 µg/mL (≈ 269 µM); MIC [1]: 62.5 µg/mL (≈ 135 µM); MIC (Micrococcus luteus): 62.5 µg/mL (≈ 135 µM); MIC [2]: 62.5 µg/mL (≈ 135 µM); MIC (Sinorhizobium meliloti): 62.5 µg/mL (≈ 135 µM); MIC (Pseudomonas aeruginosa): 125 µg/mL (≈ 269 µM); MIC (Escherichia coli): 62.5 µg/mL (≈ 135 µM); MIC (Dickeya chrysanthemi): 62.5 µg/mL (≈ 135 µM); MIC (Enterobacter cloacae): 62.5 µg/mL (≈ 135 µM); MIC (Citrobacter freundii): 125 µg/mL (≈ 269 µM)

Which results are given for `CCCCCCCCCCCCOCCCCOC[C@H]1O[C@@H]2OC(C)(C)O[C@@H]2[C@H]2OC(C)(C)O[C@H]21`?
MIC (Staphylococcus aureus): 125 µg/mL (≈ 250 µM); MIC [1]: 31.2 µg/mL (≈ 62.4 µM); MIC (Micrococcus luteus): 15.6 µg/mL (≈ 31.2 µM); MIC [2]: 31.2 µg/mL (≈ 62.4 µM); MIC (Sinorhizobium meliloti): 62.5 µg/mL (≈ 125 µM); MIC (Pseudomonas aeruginosa): 62.5 µg/mL (≈ 125 µM); MIC (Escherichia coli): 62.5 µg/mL (≈ 125 µM); MIC (Dickeya chrysanthemi): 62.5 µg/mL (≈ 125 µM); MIC (Enterobacter cloacae): 62.5 µg/mL (≈ 125 µM); MIC (Citrobacter freundii): 62.5 µg/mL (≈ 125 µM)

— ChEMBL document CHEMBL2331520, “Synthesis, surface tension properties and antibacterial activities of amphiphilic D-galactopyranose derivatives” (Eur J Med Chem, 2013)
